In ChEMBL document CHEMBL1141377 (J Nat Prod, 2007):
Active and inactive are the calls of the source. The calls are words filed in the database; no cut-off is given here.

Columns and labels:
[1] = biological target: 20S proteasome; assay: Inhibition of human 20S proteasome; type: subcellular
[2] = biological target: Trypsin (Homo sapiens) (UniProt P07477+P07478+P35030); assay: Inhibition of trypsin up to 100 uM; type: protein assay
[3] = species: Homo sapiens; assay: Inhibition of chymotrypsin up to 100 uM
[4] = Stability in neutral pH after 24 hrs; type: physicochemical; conditions: read-out: Stability
Procedure, shortened: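 Compound solutions in 20% MeOH incubated in horse serum or water at pH 7 for 24 h. Recovery estimated by HPLC.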

[5] = test system: MDA-MB-231; assay: Cytotoxicity against human MDA-MB-231 cell line; type: functional, cell-based
[6] = test system: PBMC; assay: Inhibition of LPS-induced TNFalpha production in human PBMC; type: functional, cell-based
Procedure, shortened: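 Human PBMC isolated from heparinized healthy-donor blood on 80% Percoll, washed twice in PBS, in RPMI1640 with 10% heat-inactivated FCS. Cells preincubated 1 h with compound or DMSO (final 0.1%), then stimulated with LPS (1 μg/mL). After overnight culture, supernatant TNF-α measured. IC50 reported.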

[7] = test system: NCI-H460; assay: Cytotoxicity against human H460 cell line; type: functional, cell-based
[8] = test system: HCT-116; assay: Cytotoxicity against human HCT116 cell line; type: cell-based
[9] = Stability in alkaline pH after 48 hrs; type: physicochemical; conditions: read-out: Stability
[10] = Stability in neutral pH after 48 hrs; type: physicochemical; conditions: read-out: Stability

For `CCCCCC(O)[C@H]1C(=O)N[C@](C(=O)O)([C@@H](O)[C@@H]2C=CCCC2)[C@@]1(C)O` (stereo partly specified) [CINNABARAMIDE D], the IC50 [1] was 100 nM, the Activity [2] was “inactive” and the Activity [3] was “inactive”.
With `CCCCCC(O)[C@H]1C(=O)N[C@@]2([C@@H](O)[C@@H]3C=CCCC3)C(=O)O[C@@]12C` (stereo partly specified) [CINNABARAMIDE B] the IC50 [1] was 245 nM, the remaining at 24 h [4] was 50% and the Activity [2] was “inactive”. The Activity [3] was “inactive”.
Compound `CCCCCC[C@H]1C(=O)N[C@@]2([C@@H](O)[C@@H]3C=CCCC3)C(=O)O[C@@]12C` [CINNABARAMIDE A] has an IC50 [5] of 1000 nM, an IC50 [1] of 1 nM and a remaining at 24 h [4] of 50%. The Activity [2] was “inactive”, the IC50 [6] was 500 nM and the IC50 [7] was 1000 nM. The Activity [3] was “inactive” and the Activity [8] was 10 nM.
With `CCCCCC[C@H]1C(=O)N[C@](C(=O)SC[C@H](NC(C)=O)C(=O)OC)([C@@H](O)[C@@H]2C=CCCC2)[C@@]1(C)O` [CINNABARAMIDE G] the remaining at 48 h [9] was 45%, the IC50 [1] was 0.6 nM and the Activity [2] was “inactive”. The remaining at 48 h [10] was 90% and the Activity [3] was “inactive”.
In the case of `CCCCCC[C@H]1C(=O)N[C@](C(=O)SC[C@H](NC(C)=O)C(=O)O)([C@@H](O)[C@@H]2C=CCCC2)[C@@]1(C)O` [CINNABARAMIDE F], the IC50 [1] is reported as 6 nM, the Activity [2] is reported as “inactive” and the remaining at 48 h [10] is reported as over 90%. For the same compound, the Activity [3] was “inactive”.
With `CCCCCC[C@H]1C(=O)N[C@](C(=O)O)([C@@H](O)[C@@H]2C=CCCC2)[C@@]1(C)O` [CINNABARAMIDE E] the IC50 [1] was 136 nM, the Activity [2] was “inactive” and the Activity [3] was “inactive”.
For `CCCCCC[C@H]1C(=O)N[C@@]2(C[C@@H]3C=CCCC3)C(=O)O[C@@]12C` [CINNABARAMIDE C], the IC50 [1] was 12 nM, the remaining at 24 h [4] was 50% and the Activity [2] was “inactive”. For the same compound, the Activity [3] was “inactive”.
